pEC50, pIC50: −log10 of the molar value. Where two headings read alike, the source gives them in different places.
Columns and labels:
[1] = test system: p53 WT cell lines; conditions: read-out: IC50 in cellular viability assays of p53 WT cell lines; cited from earlier work
[2] = test system: MCL1 in OCI-AML3 cells; assay: MCL1 levels in OCI-AML3 cells; type: cell-based, human; conditions: OCI-AML3, 1 μM each, 4 h, Western blot
Summary of the method: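 OCI-AML-3 cells (RPMI 1640 + 20% FBS) exposed to test compound, venetoclax, or both co-dosed; sampled 4 h post treatment. RIPA lysis 30 min at 4°C, centrifugal clarification, BCA protein assay, reducing SDS-PAGE, immunoblot with extended-duration chemiluminescent substrate; bands quantified by densitometry. Mean ± standard deviation.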

[3] = test system: p21 in MM.1S cells; assay: Time course of p21 levels in MM.1S cells; type: cell-based, human; conditions: time course 2-24 h
Summary of the method: (§1)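 MM.1S cells (RPMI 1640, 10% FBS, 1% L-glutamine) treated with test compound and sampled over a time course. Lysis in RIPA 30 min at 4°C, centrifugal clarification, BCA normalisation, reducing SDS-PAGE and immunoblot for p53 and p21. Chemiluminescent detection, densitometric band quantification; signal relative to DMSO-treated cells, mean ± standard deviation.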

[4] = test system: RKO-E6 cells; assay: RKO-E6 cell viability; type: cell-based, human
[5] = test system: MM.1S cells; assay: MM.1S cell viability; type: cell-based, human
[6] = test system: MM.1S cells; assay: MM.1S live-cell imaging; type: cell-based, human; conditions: 1 μM, 5 days
Summary of the method: (§2)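 IncuCyte S3 real-time growth, 4× objective: MRC5 (EMEM + 10% FBS, 4,000 cells/well) or MM.1S (RPMI 1640 + 10% FBS, 24,000 cells/well) seeded overnight, then exposed to test compound, idasanutlin or DMSO. Images every 6 h for 120 h from treatment start; growth expressed as phase object confluence.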

[7] = test system: p53 in MM.1S cells; assay: Time course of p53 levels in MM.1S cells; type: cell-based, human; conditions: for maximum increase of p53 above DMSO-treated cells: time course 2-24 h
Summary of the method: as §1

[8] = test system: RKO cells; assay: RKO cell viability; type: cell-based; conditions: Homo sapiens, 72 h, read-out: RKO IC50
[9] = test system: MRC5 cells; assay: MRC5 live-cell imaging; type: cell-based, human; conditions: 1 μM
Summary of the method: as §2

[10] = test system: p53 levels in MM.1S cells; assay: Meso Scale Discovery total p53 assay in MM.1S cells; type: cell-based; conditions: Homo sapiens, MM1.S, 4 h, read-out: MM.1S p53 EC50
Summary of the method: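 MM.1S cells plated at 1×10⁶/well overnight, then exposed 4 h to test compound, 4-fold 9-point series spanning 20 µM to 0.0003 µM, or DMSO (0.1% final). Total p53 in whole-cell lysate measured by Meso Scale Discovery immunoassay kit. p53 signal plotted against concentration and fitted for EC50.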

[11] = test system: 44 DUBs (DUBprofiler panel); assay: DUB selectivity profiling; type: biochemical; conditions: 10 μM compound
[12] = test system: p53 WT cell lines; assay: Cellular viability assays of p53 WT cell lines; type: cell-based; conditions: read-out: IC50 in cellular viability assays of p53 WT cell lines
[13] = test system: MM.1S tumors; assay: MM.1S cell-line-derived xenograft mouse model; type: in vivo
Summary of the method: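 Female CB-17 SCID mice (6-9 wk, 18-23 g) implanted s.c. in right flank with 5×10⁶ MM.1S cells in PBS/Matrigel 50/50. Randomised at mean tumour ~105 mm³; test compound by oral gavage; tumour and body weight measured twice weekly. Final-day urine at three intervals, diluted 1:50, mouse MIC-1 ELISA (OD450 minus OD570, standard curve). Tumours harvested 2 h post last dose, RIPA-homogenised, p53/p21 Western blot.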

[14] = test system: MV4-11 tumors; assay: MV4-11 cell-line-derived xenograft mouse model; type: in vivo; conditions: for tumor growth inhibition: MV4-11 tumors, oral, 24 days
Summary of the method: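 Female CB-17 SCID mice (6-9 wk, 18-23 g) implanted s.c. in right flank with 10×10⁶ MV4-11 cells in PBS/Matrigel 50/50. Oral gavage dosing; tumour and body weight twice weekly. Final-day urine collected at three intervals, diluted 1:50, mouse MIC-1 ELISA (OD450 minus OD570, standard curve). Tumours removed 4 h after last dose, RIPA-homogenised, p53 and p21 by Western blot.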

[15] = target: recombinant human USP7 (Homo sapiens, UniProt Q93009); assay: In vitro USP7 activity assay; type: biochemical
Sequence of recombinant human USP7 (Q93009 whole entry): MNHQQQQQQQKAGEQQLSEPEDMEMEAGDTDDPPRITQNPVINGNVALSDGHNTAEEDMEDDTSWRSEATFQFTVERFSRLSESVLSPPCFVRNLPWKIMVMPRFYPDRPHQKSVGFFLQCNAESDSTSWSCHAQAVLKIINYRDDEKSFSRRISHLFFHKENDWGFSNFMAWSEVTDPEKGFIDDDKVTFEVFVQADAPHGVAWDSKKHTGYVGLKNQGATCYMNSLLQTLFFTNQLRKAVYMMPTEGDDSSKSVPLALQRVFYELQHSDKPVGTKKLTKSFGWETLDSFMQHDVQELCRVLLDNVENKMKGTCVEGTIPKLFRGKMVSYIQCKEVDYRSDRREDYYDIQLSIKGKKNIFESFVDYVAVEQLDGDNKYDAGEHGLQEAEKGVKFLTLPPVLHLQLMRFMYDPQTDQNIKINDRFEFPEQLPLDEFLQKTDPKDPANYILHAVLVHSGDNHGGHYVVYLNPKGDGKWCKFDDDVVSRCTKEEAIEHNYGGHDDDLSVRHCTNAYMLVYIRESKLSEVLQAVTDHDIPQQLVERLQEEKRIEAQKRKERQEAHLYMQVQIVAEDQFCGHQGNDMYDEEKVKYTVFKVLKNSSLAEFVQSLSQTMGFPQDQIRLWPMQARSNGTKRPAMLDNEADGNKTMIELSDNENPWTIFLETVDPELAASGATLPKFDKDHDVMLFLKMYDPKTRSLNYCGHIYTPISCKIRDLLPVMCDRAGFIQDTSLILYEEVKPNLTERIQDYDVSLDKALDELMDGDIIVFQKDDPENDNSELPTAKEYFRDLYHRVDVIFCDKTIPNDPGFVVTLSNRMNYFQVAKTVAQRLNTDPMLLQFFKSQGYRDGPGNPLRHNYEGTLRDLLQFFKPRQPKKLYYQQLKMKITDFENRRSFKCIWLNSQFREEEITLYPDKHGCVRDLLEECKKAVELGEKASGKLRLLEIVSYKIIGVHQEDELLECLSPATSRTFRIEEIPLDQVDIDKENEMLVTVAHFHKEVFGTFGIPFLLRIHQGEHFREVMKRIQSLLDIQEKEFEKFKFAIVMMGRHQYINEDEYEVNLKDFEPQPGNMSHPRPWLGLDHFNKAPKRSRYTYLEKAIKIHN
Summary of the method: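 Test compound, 4-fold 10-point series from 2.5 µM top, pre-incubated 30 min at room temperature with 167 pM Sf21-baculovirus-expressed human USP7 in 20 mM HEPES pH 7.3, 150 mM NaCl, 1 mM TCEP, 125 µg/mL BSA, 0.4% DMSO. Ubiquitin-rhodamine added to 160 nM final; reaction 90 min at room temperature, acetic acid stop. Fluorescence 485/520 nm. % inhibition vs DMSO and no-enzyme controls; IC50 from curve fit; triplicate.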

[16] = MM.1S CDX, 2 h post final dose, Western blot
[17] = MV4-11 CDX, 4 h post final dose, Western blot

CC(=O)c1cc([N+](=O)[O-])c(Sc2ccc(F)cc2F)s1 [P22077]
pIC50 [1]: < 6.00

CC1(C)CCC(CN2CCN(c3ccc(C(=O)NS(=O)(=O)c4ccc(NCC5CCOCC5)c([N+](=O)[O-])c4)c(Oc4cnc5[nH]ccc5c4)c3)CC2)=C(c2ccc(Cl)cc2)C1 [Venetoclax]
effect on MCL1 levels [2]: increase in MCL1 levels

COc1cc(C(=O)O)ccc1NC(=O)[C@@H]1N[C@@H](CC(C)(C)C)[C@](C#N)(c2ccc(Cl)cc2F)[C@H]1c1cccc(Cl)c1F [Idasanutlin, reference compound]
maximum increase of p21 above DMSO-treated cells [3]: ~80 fold | shift of IC50 in RKO-E6 cells relative to the parental RKO cell line [4]: over 50 fold | inhibition of MM1.S cell viability compared with FX1-5303 ([5]; three days, CTG): equipotently | growth of the MM.1S cancer cell line [6]: fully inhibited growth | p53 elevation after 24h of treatment [7]: approximately 14 fold | maximum increase of p53 above DMSO-treated cells [7]: approximately 20 fold | pIC50 [8]: 6.77 | increase in cell confluency over the 5-day time course [9]: less than 10%

O=C1CCC(=O)N1Cc1cc2nccc(-c3cc(Cl)cc4c3N([C@@H]3CNC5(CCC5)C3)CCC4)c2s1 [FX1-5303, (S)-1-((7-(6-chloro-1-(5-azaspiro[3.4]octan-7-yl)-1,2,3,4-tetrahydroquinolin-8-yl)thieno[3,2-b]pyridin-2-yl)methyl)pyrrolidine-2,5-dione]
pEC50 [10]: 8.25 | inhibition in a panel of 44 DUBs [11]: only USP7 was inhibited | pIC50 [12]: > 7.30 | p21 levels in tumors vs untreated mice [13, 16]: significantly higher | p53 levels in tumors [13, 16]: elevated | MIC-1 in urine ([13]; MM.1S CDX, day 24, three time periods, ELISA): elevated levels | tolerability ([13]; MM.1S and MV4-11 CDX mouse models, oral dosing): generally well-tolerated | tumor growth inhibition ([13]; MM.1S tumors, 30 mg/kg twice daily, oral, 24 days): 95% | maximum increase of p21 above DMSO-treated cells [3]: ~6 fold | shift of IC50 in RKO-E6 cells relative to the parental RKO cell line [4]: essentially unchanged | pIC50 ([5]; Homo sapiens, MM1.S, 72 h, read-out: MM.1S viability IC50): 7.82 | growth of the MM.1S cancer cell line [6]: fully inhibited growth | p21 levels in tumors vs untreated mice [14, 17]: significantly higher | p53 levels in tumors [14, 17]: elevated | MIC-1 in urine ([14]; MV4-11 CDX, day 24, three time periods, ELISA): elevated levels | tumor growth inhibition ([14]; 30 mg/kg twice daily): 68% | tumor growth inhibition ([14]; 40 mg/kg twice daily): 72% | time of peak p53 levels after treatment [7]: 2 to 6 h | p53 elevation after 24h of treatment [7]: returns nearly to basal levels | maximum increase of p53 above DMSO-treated cells [7]: approximately 3 fold | pIC50 [8]: 5.47 | increase in cell confluency over the 5-day time course [9]: increased monotonically | pIC50 [15]: 9.54

Reference: PMC11059122 (iScience, 2024)
